Calls of active or inactive are those of the source. The rule behind the calls is not given here.
Assays:
[1] = target: T1, Carboxypeptidase G2 (Pseudomonas aeruginosa (strain ATCC 15692 / PAO1 / 1C / PRS 101 / LMG12228)) (UniProt Q9I056); test: Ratio of kcat/Km for carboxypeptidase G2; Not substrate
T1 sequence (whole entry): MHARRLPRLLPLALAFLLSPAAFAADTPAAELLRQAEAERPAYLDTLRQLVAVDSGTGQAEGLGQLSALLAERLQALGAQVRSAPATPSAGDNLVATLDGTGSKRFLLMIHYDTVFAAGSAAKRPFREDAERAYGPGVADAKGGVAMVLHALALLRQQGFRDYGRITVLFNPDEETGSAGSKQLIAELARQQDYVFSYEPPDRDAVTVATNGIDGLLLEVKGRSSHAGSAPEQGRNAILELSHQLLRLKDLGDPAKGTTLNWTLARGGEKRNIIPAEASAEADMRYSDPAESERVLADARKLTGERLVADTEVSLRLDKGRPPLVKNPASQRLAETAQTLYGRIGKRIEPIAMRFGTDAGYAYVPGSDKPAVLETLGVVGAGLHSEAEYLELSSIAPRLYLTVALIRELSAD
Summary of the method: (§1)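 CPG2 cleavage of the glutamate oxycarbonyl/carbamoyl bond was followed spectrophotometrically. Prodrug and drug were scanned at 200–350 nm, and the wavelength of maximal absorbance difference was chosen. Initial rates of conversion were measured over a range of prodrug and CPG2 concentrations. KM and Vmax came from Michaelis–Menten fits. kcat was Vmax divided by the CPG2 concentration in the reaction.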

[2] = target: T1, Carboxypeptidase G2 (Pseudomonas aeruginosa (strain ATCC 15692 / PAO1 / 1C / PRS 101 / LMG12228)); test: (§2) Ability to act as substrate for Carboxypeptidase G2; Not substrate; summary of the method: as §1
[3] = test system: LoVo; test: Cytotoxicity against colorectal tumor cell line LoVo 1 hour after incubation.; format: functional, cell-based; settings: Homo sapiens
Summary of the method: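 LoVo colorectal cells (2.5 × 10^3/well) were exposed to a range of prodrug or parent drug concentrations for 1 h, then washed. The cells were grown a further 3 days at 37 °C, fixed, and stained with sulforhodamine B to measure cellular protein. Treated wells were compared with untreated controls to give IC50. The ratio is prodrug IC50 over drug IC50.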

[4] = Half life was reported; format: ADME
Summary of the method: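 Hydrolysis of the chloroethyl mustard groups was measured in phosphate buffer, pH 7.4, at 37 °C. Products were separated by HPLC on a 25 cm ODS column. t1/2 was calculated with a standard kinetic program. The method was not applied to bromo, iodo or mesyl mustards.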

[5] = target: T1, Carboxypeptidase G2 (Pseudomonas aeruginosa (strain ATCC 15692 / PAO1 / 1C / PRS 101 / LMG12228)); test: Ratio of kcat/Km for carboxypeptidase G2 activity; summary of the method: as §1
[6] = target: T1, Carboxypeptidase G2 (Pseudomonas aeruginosa (strain ATCC 15692 / PAO1 / 1C / PRS 101 / LMG12228)); test: (§3) Ability to act as substrate for Carboxypeptidase G2; summary of the method: as §1
[7] = target: T1, Carboxypeptidase G2 (Pseudomonas aeruginosa (strain ATCC 15692 / PAO1 / 1C / PRS 101 / LMG12228)); test: Ratio of kcat/Km for carboxypeptidase G2; unstable; summary of the method: as §1
[8] = target: T1, Carboxypeptidase G2 (Pseudomonas aeruginosa (strain ATCC 15692 / PAO1 / 1C / PRS 101 / LMG12228)); test: (§4) Ability to act as substrate for Carboxypeptidase G2; unstable; summary of the method: as §1
[9] = substrate: O=C(O)CC[C@H](NC(=O)Oc1ccc(N(CCBr)CCBr)c(F)c1)C(=O)O; test: as §2; summary of the method: as §1
[10] = substrate: O=C(O)CC[C@H](NC(=O)Oc1ccc(N(CCCl)CCCl)c(Cl)c1)C(=O)O; test: as §2; summary of the method: as §1
[11] = substrate: O=C(O)CC[C@H](NC(=O)Oc1ccc(N(CCI)CCI)c(F)c1)C(=O)O; test: as §2; summary of the method: as §1
[12] = substrate: CC(C)c1cc(OC(=O)N[C@@H](CCC(=O)O)C(=O)O)ccc1N(CCCl)CCCl; test: as §3; summary of the method: as §1
[13] = substrate: Cc1cc(N(CCCl)CCCl)ccc1OC(=O)N[C@@H](CCC(=O)O)C(=O)O; test: as §3; summary of the method: as §1
[14] = substrate: Cc1cc(OC(=O)N[C@@H](CCC(=O)O)C(=O)O)ccc1N(CCCl)CCCl; test: as §3; summary of the method: as §1
[15] = substrate: N#Cc1cc(NC(=O)N[C@@H](CCC(=O)O)C(=O)O)ccc1N(CCCl)CCCl; test: as §3; summary of the method: as §1
[16] = substrate: O=C(O)CC[C@H](NC(=O)Nc1ccc(N(CCBr)CCBr)c(F)c1)C(=O)O; test: as §3; summary of the method: as §1
[17] = substrate: O=C(O)CC[C@H](NC(=O)Nc1ccc(N(CCCl)CCCl)c(Cl)c1)C(=O)O; test: as §3; summary of the method: as §1
[18] = substrate: O=C(O)CC[C@H](NC(=O)Nc1ccc(N(CCCl)CCCl)c(F)c1)C(=O)O; test: as §3; summary of the method: as §1
[19] = substrate: O=C(O)CC[C@H](NC(=O)Oc1ccc(N(CCBr)CCBr)cc1)C(=O)O; test: as §3; summary of the method: as §1
[20] = substrate: O=C(O)CC[C@H](NC(=O)Oc1ccc(N(CCCl)CCCl)cc1Cl)C(=O)O; test: as §3; summary of the method: as §1
[21] = substrate: O=C(O)CC[C@H](NC(=O)Oc1ccc(N(CCI)CCI)cc1)C(=O)O; test: as §3; summary of the method: as §1
[22] = substrate: O=C(O)CC[C@H](NC(=O)Oc1ccc(N(CCCl)CCCl)c(F)c1)C(=O)O; test: as §4; summary of the method: as §1

O=C(O)CC[C@H](NC(=O)Oc1ccc(N(CCBr)CCBr)c(F)c1)C(=O)O
Ratio [1]: inactive | k cat [2]: Not substrate | IC50 [3]: 46.2 µM

O=C(O)CC[C@H](NC(=O)Nc1ccc(N(CCCl)CCCl)c(F)c1)C(=O)O
half-life [4]: 6.8 min | Ratio [5]: 3.4 | IC50 [3]: > 500 µM | k cat [6]: 9.3 s⁻¹

Cc1cc(N(CCCl)CCCl)ccc1OC(=O)N[C@@H](CCC(=O)O)C(=O)O
half-life [4]: 33 min | Ratio [5]: 0.6 | IC50 [3]: 437 µM | k cat [6]: 13 s⁻¹

O=C(O)CC[C@H](NC(=O)Oc1ccc(N(CCI)CCI)c(F)c1)C(=O)O
Ratio [1]: inactive | k cat [2]: Not substrate | IC50 [3]: 24.5 µM

O=C(O)CC[C@H](NC(=O)Oc1ccc(N(CCCl)CCCl)cc1Cl)C(=O)O
half-life [4]: 186 min | Ratio [5]: 0.7 | IC50 [3]: 86.7 µM | k cat [6]: 50.5 s⁻¹

N#Cc1cc(NC(=O)N[C@@H](CCC(=O)O)C(=O)O)ccc1N(CCCl)CCCl
half-life [4]: 61 min | Ratio [5]: 1 | IC50 [3]: > 500 µM | k cat [6]: 8.4 s⁻¹

O=C(O)CC[C@H](NC(=O)Oc1ccc(N(CCCl)CCCl)c(Cl)c1)C(=O)O
half-life [4]: 1.7 min | Ratio [1]: inactive | k cat [2]: Not substrate | IC50 [3]: 9.4 µM

CC(C)c1cc(OC(=O)N[C@@H](CCC(=O)O)C(=O)O)ccc1N(CCCl)CCCl
half-life [4]: 2.2 min | Ratio [5]: 0.2 | IC50 [3]: 36.7 µM | k cat [6]: 12.6 s⁻¹

O=C(O)CC[C@H](NC(=O)Nc1ccc(N(CCBr)CCBr)c(F)c1)C(=O)O
Ratio [5]: 2.7 | IC50 [3]: 298 µM | k cat [6]: 14.5 s⁻¹

O=C(O)CC[C@H](NC(=O)Nc1ccc(N(CCCl)CCCl)c(Cl)c1)C(=O)O
half-life [4]: 2.8 min | Ratio [5]: 7.8 | IC50 [3]: 330 µM | k cat [6]: 9.4 s⁻¹

Cc1cc(OC(=O)N[C@@H](CCC(=O)O)C(=O)O)ccc1N(CCCl)CCCl
half-life [4]: 1.6 min | Ratio [5]: 2.3 | IC50 [3]: 116 µM | k cat [6]: 30 s⁻¹

O=C(O)CC[C@H](NC(=O)Oc1ccc(N(CCCl)CCCl)c(F)c1)C(=O)O
half-life [4]: 19 min | Ratio [7]: Unstable | k cat [8]: Unstable | IC50 [3]: 53 µM

O=C(O)CC[C@H](NC(=O)Oc1ccc(N(CCI)CCI)cc1)C(=O)O
Ratio [5]: 14.8 | IC50 [3]: 47.2 µM | k cat [6]: 29.5 s⁻¹

O=C(O)CC[C@H](NC(=O)Oc1ccc(N(CCBr)CCBr)cc1)C(=O)O
IC50 [3]: 9.4 µM | k cat [6]: 60 s⁻¹

B1: Carboxypeptidase G2 (Pseudomonas aeruginosa (strain ATCC 15692 / PAO1 / 1C / PRS 101 / LMG12228)), Q9I056 (protein)
chain: T1 sequence (whole entry)
Km [9]: Not substrate | Km [10]: Not substrate | Km [11]: Not substrate | Km [12]: 56 µM | Km [13]: 23.5 µM | Km [14]: 13 µM | Km [15]: 8.3 µM | Km [16]: 5.4 µM | Km [17]: 1.2 µM | Km [18]: 2.7 µM | Km [19]: 6.2 µM | Km [20]: 76.5 µM | Km [21]: 2 µM | Km [22]: Unstable
